Screening results: PubChem BioAssay, several laboratories
Shown is part of a subset that was picked to be rich in hits.
V-ATPase pH – alters yeast V-ATPase proton transport; S. cerevisiae, pHLuorin cytosolic pH fluorescence; response, % at 10 µM; 0.37% of 350,000 active; in the data active means response mostly above about 7.3%, no sharp cut-off; inactive means mostly below about 5.4%; further: actives read high
p-CIP stab down – p/CIP protein destabilization. Q05BA5. F442A p/CIP-EGFP cells, EGFP fluorescence, 16 h. decrease of EGFP signal, % at 10 µM. 0.01% of 290,000 active;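 active means EGFP signal decrease of at least 30% at 10 µM or well 3 SD below plate mean, unless failing retest; inactive means the rest, including hits failing retest or dose response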
ABCB6 inh 2 – blocks the human ABCB6 transporter; Q9NP58; K562-ABCB6 porphyrin accumulation, flow cytometry, 1 h; active compounds read low; fluorescence ratio to DMSO, % at 10 µM; 0.19% of 360,000 active; AID 602162;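 active means fluorescence ratio to DMSO below 75%, the collection mean minus 3 SD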;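 further: signal is porphyrin accumulated inside mitochondria; 100% equals median channel fluorescence of DMSO control wells; lower ratio means ABCB6 inhibition with less porphyrin fluorescence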
Cl transport mod – modulates chloride dependent transport by human KCC2 | Q9H2X9 | KCC2 cells, thallium flux FluoZin-2 fluorescence | B-score of Tl+ flux slope (higher = more flux/activation; lower = inhibition) at 10 µM | 2.2% of 190,000 active | AID 1456;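 active means thallium flux slope and its plate-corrected score both differing from the plate sample mean at a set confidence after two filtering rounds, in either direction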;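 further: slope of fluorescence scaled to starting intensity during 10 to 20 s after thallium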
Dynein transport – dynein cargo transport inhibition; 3617.4 mouse cells, GR-EGFP nuclear translocation imaging; test concentration mostly 20 µM; stimulated with dexamethasone, 1 µM; active compounds read low; z-score, hits read low; 0.47% of 220,000 active;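 active means plate z-score of nuclear minus cytoplasmic receptor signal below a set negative limit, without overly bright fluorescence or cell loss, cut at about -3.5 in these data, passing the limit was not always enough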;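 further: z-score of nuclear minus cytoplasmic ring GR-EGFP intensity difference per well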
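Also added: dexamethasone, 1.0 µM final. Medium: tet-free, stripped-serum medium. Detection: fixed, Hoechst-stained cells imaged at 10x for EGFP. Read-out: nuclear-to-cytoplasmic GR-EGFP distribution per well. Times: induction 48 h, compound 1 h, agonist 30 min.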
Dynein inh conf – dynein cargo transport inhibition, confirmation; calls only at 20 µM; 3617.4 GR-EGFP nuclear translocation imaging, dexamethasone-induced; shares compounds with Dynein transport; AID 463116; 69% of 1,000 active;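 active means inhibition of receptor movement into the nucleus at or above a set limit in both runs, with normal cell brightness and cell count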;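 further: dexamethasone at 1 µM final in well for 30 min; nuclear minus cytoplasmic GR-EGFP mean intensity difference in channel 2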
Starred values were filed as active, the others as inactive; i = inactive; ? = inconclusive; nt = not tested or not shown; + = active, no number.

SMILES | V-ATPase pH | p-CIP stab down | ABCB6 inh 2 | Cl transport mod | Dynein transport | Dynein inh conf
Clc1ncnc2scc(-c3ccc(Br)cc3)c12 | 2 | 1 | 106 | 0.55 | -4.5* | +
O=C(/C=C/c1ccccn1)c1ccc(Br)cc1O | 1 | -9 | 96 | 0.38 | -3.7* | ?
CCOC(=O)C(=Cc1cc(=O)c(OC)co1)C(=O)OCC | 2 | 5 | 98 | 0.87 | -4* | +
Cc1cccc(NC(=S)NNC(=O)c2ccco2)c1 | 1 | 2 | 98 | nt | -0.17 | nt
Cc1cc(C)cc(Cn2ncc(Cl)c(Cl)c2=O)c1 | nt | -6 | nt | -0.56 | -6.1* | +
Cc1cc(NC(=O)COC(=O)c2ccco2)no1 | 4 | 5 | 95 | 0.24 | -1 | nt
CCn1nc(C)cc1C(=O)Sc1cccc(Br)c1 | 0 | -11 | 92 | -1.3 | -4* | +
COC(=O)N1C2CCCCC2=NN(c2ccccc2)N1C(=O)OC (stereo not drawn) | nt | nt | 90 | nt | nt | nt
COc1ccc(Nc2ccccc2N)cc1 | 0 | 3 | 292 | 0.76 | -5.1* | i
COC(=O)c1cc(=O)n(Cc2ccc(OC)c(OC)c2)c(=Nc2ccc(F)cc2)s1 | 0 | 2 | 97 | -0.73 | -4.3* | +
CCN(C(=O)c1coc(=O)c(Br)c1)c1ccc2c(c1)OCO2 | 1 | -30 | 99 | nt | -4.8* | +
O=C1C=CC(=O)N1c1cccc(-c2ccccc2)c1 | 32* | -39 | 97 | -0.43 | -3.8* | i
CS(=O)(=O)Nc1cccc(NC(=O)c2cccc3c(-c4cccnc4)coc23)c1 | nt | nt | 96 | nt | nt | nt
Cc1ccc(NC(=O)CN2C(=O)NC3(CCCc4ccccc43)C2=O)c(C)c1 (stereo not drawn) | 0 | nt | 91 | nt | nt | nt
C=C(C)C1CC=C(C)/C(=N/NC(=O)c2ccc(NC(=O)c3cccc(C)c3)cc2)C1 (stereo not drawn) | -2 | -10 | 97 | 1.2 | 0.24 | nt
Cc1cccc(C2=NC(C(F)(F)F)(C(F)(F)F)c3c(n(-c4ccc(F)cc4)c(=O)[nH]c3=O)N2)c1 | -2 | -6 | 98 | 0.68 | -3.7* | i
CCN(CC)c1ccc(S(=O)(=O)N2CCOCC2)cc1NC(=O)CN1CCN(Cc2ccccc2)CC1 | 0 | -4 | 89 | -1.6 | -0.46 | nt
CC(CC(=O)N1CCN(S(=O)(=O)c2ccc([N+](=O)[O-])cc2)CC1)c1ccccc1 (stereo not drawn) | 0 | nt | 90 | nt | nt | nt
Cn1c(=O)c(=O)n(C)c2cc([N+](=O)[O-])c(N3CCOCC3)cc21 | 3 | 2 | 99 | nt | nt | nt
N#CC1=C(N)N(c2ccccc2)C(c2cccc([N+](=O)[O-])c2)C1(C#N)C#N (stereo not drawn) | -6 | 1 | 95 | -0.7 | -3.7* | +
CC(=O)Nc1ccc(SC[C@H](c2ccccc2)N2CCN(CCc3ccccc3)CCC2=O)cc1 | nt | -3 | nt | -0.98 | -4.7* | i
O=C(NC(=S)Nc1cccc2cc(O)ccc12)c1ccco1 | -1 | -16 | 103 | nt | nt | nt
CCC(C)(C)n1nnnc1C(c1ccncc1)N1CCN(c2cccc(OC)c2)CC1 (stereo not drawn) | -1 | 4 | 101 | nt | -0.31 | nt
CCCN(CCC)S(=O)(=O)c1ccc(C(=O)Nc2nnc(CSC)o2)cc1 | 4 | 2 | 150 | nt | 0.46 | nt
CCc1nc2c(OCc3ccc(Cl)cc3Cl)cccn2c1N(C)C(C)=O | nt | nt | 92 | nt | nt | nt
SMILES | V-ATPase pH | p-CIP stab down | ABCB6 inh 2 | Cl transport mod | Dynein transport | Dynein inh conf
O=C(COC(=O)CN1C(=O)c2ccccc2C1=O)Nc1ccccc1C(F)(F)F | -5 | nt | 75 | nt | nt | nt
O=C1CC(Sc2nnc(-c3ccccc3O)o2)C(=O)N1c1ccccc1 (stereo not drawn) | 1 | 8 | 99 | 0.0068 | -6.5* | i
Cc1ccc(C)c(NC(=S)NNC(=O)c2ccco2)c1 | 2 | -8 | 99 | -0.077 | -1 | nt
Cc1cc(C(=O)CSc2cccc[n+]2[O-])c(C)n1-c1ccc(OC(F)F)cc1 | -3 | -5 | 95 | -0.68 | -0.35 | nt
COC/C=C/C1=CC2=CC(=O)C(C)(OC(=O)c3cnc4ccccc4n3)C(=O)C2=CN1Cc1ccc(OC)cc1 (stereo not drawn) | -9 | -3 | 103 | 0.19 | -5.2* | +
Cn1nc([N+](=O)[O-])c(C(C#N)c2nc3ccccc3n2C)c(Cl)c1=O (stereo not drawn) | 0 | -11 | 102 | -1.3 | -3.6* | i
CCN(CC)CCCNC(=O)c1ccc2c(Cl)c3c(nc2c1)CCCC3 | -2 | -7 | 86 | 0.78 | -3.9* | +
O=c1oc2ccccc2c(Nc2ccc(Cl)cc2)c1[N+](=O)[O-] | -6 | -11 | 99 | -2.3 | 0.022 | nt
COc1ccc(/C=C/C(=O)OCC(=O)NCc2ccccc2Cl)cc1OC | 1 | nt | 104 | nt | nt | nt
CCOc1cc(/C=C2\SC(=S)N(NS(=O)(=O)c3ccccc3)C2=O)ccc1O | -2 | -39 | 109 | nt | nt | nt
COc1ccc(C2CC(c3cccs3)=NN2c2ccc(C=O)cc2)cc1 (stereo not drawn) | nt | -11 | nt | i | -9.6 | i
CC(C)(C)c1ccc(C(=O)N2CCC2(C)C(=O)NCCC#N)cc1 (stereo not drawn) | nt | nt | 98 | nt | nt | nt
CCN1C(=O)[C@H]2[C@@H](c3ccc(-c4ccccc4)c(OC)c3)N[C@@](CC(C)C)(C(=O)OC)[C@H]2C1=O | -7 | nt | 97 | nt | nt | nt
N#CC(C#N)=Cc1cc2ccccc2nc1N1CCCCC1 | -6 | -16 | 110 | -0.58 | -4.4* | ?
CCCCS(=O)(=O)/C=C\C=C/S(=O)(=O)CCCC | 2 | -38 | 69* | -1.6 | -3.8 | +
COc1ccc(-c2nn(Cc3ccccc3)cc2C(=O)N2CCN(c3ncccn3)CC2)cc1 | 0 | nt | 83 | nt | nt | nt
Cc1ccc(CNCC(O)(c2ccccc2)c2ccc(Cl)cc2)cc1 (stereo not drawn) | 1 | -3 | 103 | 0.49 | -0.26 | nt
C=C1C(=O)c2sccc2C(c2ccc(OC)c(OC)c2)C1COC(C)=O (stereo not drawn) | 4 | nt | 94 | nt | nt | nt
Brc1ccc(NCc2cccc3ccccc23)nc1 | -5 | 1 | 95 | nt | -0.75 | nt
CC(=O)Nc1ccc(-c2csc(NC(=O)CN3C(=O)NC4(CCCC4)C3=O)n2)cc1 | -2 | nt | 93 | nt | nt | nt
Clc1ccc2nc(C(Cl)(Cl)Cl)[nH]c2c1 | 0 | nt | 96 | nt | nt | nt
N#Cc1cccc(NC(=O)CSc2ccc3c4c(cccc24)C(=O)c2ccccc2-3)c1 | 2 | -108 | i | -0.31 | -6 | +
O=C1CC(Sc2ncccn2)C(=O)N1c1ccccc1 (stereo not drawn) | 1 | -5 | 87 | nt | -1.1 | nt
COc1ccc(N(C(=O)CCl)C(C(=O)NCCc2ccccc2)c2cccs2)cc1 (stereo not drawn) | 0 | 3 | 98 | -0.2 | -5.3* | +
CCOC(=O)N1CCN(C(=O)c2ccc3c(=O)n(CCC4=CCCCC4)c(=S)[nH]c3c2)CC1 | -1 | 11 | 102 | nt | 0.12 | nt
COC(=O)Cn1c(C)nc([N+](=O)[O-])c1Br | 7 | -6 | 99 | 0.37 | -1.2 | nt
